Assay results collected from several papers.
Lines come from different studies, so protocols differ. pEC50, pIC50, pKi: −log10 of the molar value.
HTR3A: 5-hydroxytryptamine receptor 3A (HTR3A, Homo sapiens, UniProt P46098)
OPRD1: Delta-type opioid receptor (OPRD1, Homo sapiens, UniProt P41143)
CA2: Carbonic anhydrase 2 (CA2, Homo sapiens, UniProt P00918)
PLG trypsin-like site: Plasminogen, trypsin-like site (PLG, Homo sapiens, UniProt P00747)

CCOC(=O)c1cncn1[C@@H](C)c1ccc(C2(C(F)(F)F)N=N2)cc1 — pIC50 (HTR3A; ion current, two-electrode voltage clamp; oocytes): 5.05
Cc1cn([C@@H]2CC[C@H](OC(C(=O)O)C(=O)O)C2)c(=O)[nH]c1=O — pIC50 (Gag-Pol polyprotein, reverse transcriptase (gag-pol, Human immunodeficiency virus 1, UniProt P03366); enzyme activity, inhibitor, radiometric): 4.70
O=C(CCCOc1cccc(Br)c1)N[C@H]1C[C@@H]2C[C@@H]2C1=O (relative stereo) — pEC50 (Transcriptional activator protein LasR (lasR, Pseudomonas aeruginosa, UniProt P25084, R61A); reporter gene, agonist): 6.89
CCC[C@H](CNC)NC[C@@H](CCC)NCC1CCCCCC1 — pIC50 (OPRD1; cell-free assay): < 5.00
On1c(=S)ccc2ccccc21 — pKi (CA2; enzyme activity, inhibitor, absorbance; pH 8): 3.14
CC[C@H](C)[C@H](NC(=O)[C@H](Cc1ccccc1)NC(=O)[C@H](CC(=O)O)NC(=O)[C@H](CCCNC(=N)N)NC(=O)[C@@H](NC(=O)[C@H](C)NC(=O)[C@H](CC(C)C)NC(=O)[C@H](CC(N)=O)NC(=O)[C@H](CC(=O)O)NC(=O)[C@H](CC(C)C)NC(=O)[C@@H](NC(=O)[C@@H](NC(=O)[C@H](CO)NC(=O)[C@H](CCSC)NC(=O)[C@H](CCC(=O)O)NC(=O)[C@H](CC(=O)O)NC(=O)[C@H](CO)NC(=O)[C@H](Cc1ccccc1)NC(=O)[C@H](CO)NC(=O)CNC(=O)[C@H](CC(=O)O)NC(=O)[C@H](C)NC(=O)[C@@H](N)Cc1c[nH]cn1)[C@@H](C)O)[C@@H](C)CC)[C@@H](C)O)C(=O)N[C@@H](CC(N)=O)C(=O)N[C@@H](Cc1c[nH]c2ccccc12)C(=O)N[C@@H](CC(C)C)C(=O)N[C@H](C(=O)N[C@@H](CCC(N)=O)C(=O)N[C@H](C(=O)N[C@@H](CCCCN)C(=O)N[C@H](C(=O)N[C@H](C(=O)N[C@@H](CC(=O)O)C(=O)O)[C@@H](C)O)[C@@H](C)CC)[C@@H](C)O)[C@@H](C)CC — pEC50 (Gastric inhibitory polypeptide receptor (GIPR, Homo sapiens, UniProt P48546); reporter gene, agonist, luciferase): < 6.00
CCC(C)[C@@H](CNC)N1CCN(CCC23CC4CC(CC(C4)C2)C3)[C@H](C(C)C)C1 (some centres unmarked) — pIC50 (OPRD1; cell-free assay): < 5.00
CS(=O)(=O)c1cccc(OCCCC(=O)N[C@H]2C[C@@H]3C[C@@H]3C2=O)c1 (relative stereo) — pEC50 (Transcriptional activator protein LasR (lasR, Pseudomonas aeruginosa, UniProt P25084, Y93F); reporter gene, agonist): 6.30
CC(C)(C)[C@H](NC(=O)[C@H](CCONC(=N)N)NC(=O)Cc1ccc(CN)cc1)C(=O)N[C@@H](CCCCN)C(=O)NCc1ccc(C(=N)N)cc1 — pKi (PLG trypsin-like site; enzyme activity, inhibitor; pH 8): 4.68
Cc1cc(O)cc(C)c1C[C@H](N)C(=O)N[C@H](C)C(=O)NCC(=O)N[C@@H](Cc1ccc(Cl)cc1)C(=O)N(C)CCC[C@@]1(c2ccc(F)cc2)OCc2cc(C#N)ccc21 — pKi (Alpha-2A adrenergic receptor (ADRA2A, Homo sapiens, UniProt P08913); ligand displacement, radioligand): 5.33
COc1cc(C(=O)N2CC[C@@H](O)[C@@H](N)C2)cc2nc(-c3cc4ccccc4n3CC3CC3)n(C)c12 — pEC50 (HTR3A; calcium signal, agonist): 4.30
CC(C)(C)[C@H](NC(=O)[C@H](CCCNC(=N)N)NC(=O)Cc1ccc(CNC(=N)N)cc1)C(=O)N[C@@H](CCONC(=N)N)C(=O)NCc1ccc(C(=N)N)cc1 — pKi (PLG trypsin-like site; enzyme activity, inhibitor; pH 8): 5.51
CCC[C@H](CNC)NC[C@@H](CCC)NCCC1CC2CCC1C2 (some centres unmarked) — pIC50 (OPRD1; cell-free assay): < 5.00
CC(C)(C)[C@H](NC(=O)[C@H](CCONC(=N)N)NC(=O)Cc1ccc(CN)cc1)C(=O)N[C@@H](CCONC(=N)N)C(=O)NCc1ccc(C(=N)N)cc1 — pKi (PLG trypsin-like site; enzyme activity, inhibitor; pH 8): 4.72
CC(=O)Nc1ccc(O)cc1 — pKi (NAD(P)H dehydrogenase [quinone] 1 (NQO1, Homo sapiens, UniProt P15559); enzyme activity, inhibitor, absorbance): < 3.00
Cc1ccnc(S)c1 — pKi (CA2; enzyme activity, inhibitor, absorbance; pH 8): 2.15
CCC(C)[C@@H](CNC)N1CCN(CCC2CC3CCC2C3)[C@H](C(C)C)C1 (some centres unmarked) — pIC50 (OPRD1; cell-free assay): < 5.00
